In ChEMBL document CHEMBL3864131, “Development, synthesis and structure-activity-relationships of inhibitors of the macrophage infectivity potentiator (Mip) proteins of Legionella pneumophila and Burkholderia pseudomallei” (Bioorg Med Chem, 2016):

Assays:
in vitro = settings: mouse, J774.1 cells
[1] = target: Outer membrane protein MIP (Legionella pneumophila, UniProt Q70YI1)
[2] = Stability of the compound in methanol/HEPES buffer at pH 7.8 at 40 degC for 24 hrs by HPLC analysis; assay type: physicochemical; settings: read-out: Stability
Outline: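 Compound dilutions incubated for 24 h in methanol with 10 mM HEPES buffer (pH 7.8) at 25 °C and 40 °C. HPLC analysis was done at 0 and 24 h to give the percentage of intact compound remaining.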

[3] = Metabolic stability in mouse J774.1 cells at 37 degC after 24 hrs by HPLC analysis; assay type: ADME, cell-based; settings: read-out: Stability
Outline: (§1)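 Compound incubated with J774.1 murine macrophages in RPMI medium at 37 °C, sampled at 0, 1 and 24 h, and the remaining compound quantified by HPLC.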

[4] = Metabolic stability in mouse J774.1 cells at 37 degC after 1 hr by HPLC analysis; assay type: ADME, cell-based; settings: read-out: Stability
Outline: as §1

[5] = Stability in human plasma after 24 hrs by HPLC analysis; assay type: ADME, cell-free
Outline: (§2)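 Compound incubated in human plasma and sampled at 1, 4 and 24 h. The decrease in compound concentration was followed by HPLC.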

[6] = Stability in human plasma after 4 hrs by HPLC analysis; assay type: ADME, cell-free
Outline: as §2

[7] = Stability in human plasma after 1 hr by HPLC analysis; assay type: ADME, cell-free
Outline: as §2

Sequence of Outer membrane protein MIP (Q70YI1 21-233 limits assumed): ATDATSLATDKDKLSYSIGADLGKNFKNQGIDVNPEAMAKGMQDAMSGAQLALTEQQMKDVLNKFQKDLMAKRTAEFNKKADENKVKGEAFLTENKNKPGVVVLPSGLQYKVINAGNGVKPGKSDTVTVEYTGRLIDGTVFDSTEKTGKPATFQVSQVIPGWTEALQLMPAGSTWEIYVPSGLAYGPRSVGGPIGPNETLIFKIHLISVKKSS

**Q.** With `O=C(OCCCc1cccnc1)C1CCCCN1S(=O)(=O)Cc1cccc([N+](=O)[O-])c1` (racemic) as the molecule, how does the IC50 at 24 h (in vitro) read?
**A.** The IC50 at 24 h was 46.7 µM.

**Q.** What about the IC50 [1] of the same molecule?
**A.** The IC50 was 8.7 µM.

**Q.** For `O=C(OCCCc1cccnc1)[C@@H]1CCCCN1S(=O)(=O)Cc1ccc(F)cc1`, which IC50 at 24 h (in vitro) is on record?
**A.** The IC50 at 24 h was over 100 µM.

**Q.** What about the IC50 [1] of the same molecule?
**A.** The IC50 was 5.7 µM.

**Q.** And the remaining at 24 h [2]?
**A.** Its remaining at 24 h is over 95%.

**Q.** With `O=C(OCCCc1cccnc1)[C@@H]1CCCCN1S(=O)(=O)Cc1cccc(Cl)c1` as the molecule, how does the IC50 at 24 h (in vitro) read?
**A.** Its IC50 at 24 h is 43.3 µM.

**Q.** And the IC50 [1]?
**A.** The IC50 was 7.5 µM.

**Q.** Which IC50 at 24 h (in vitro) does the source give for `O=C(OCCCc1cccnc1)[C@@H]1CCCCN1S(=O)(=O)Cc1cccc([N+](=O)[O-])c1` here?
**A.** The IC50 at 24 h was 48.2 µM.

**Q.** What about the IC50 [1] of the same molecule?
**A.** Its IC50 is 7.9 µM.

**Q.** With `COCCOc1cc(OCCOC)cc(C(=O)OCCOC(=O)[C@@H]2CCCCN2S(=O)(=O)Cc2ccccc2)c1` as the molecule, how does the remaining at 24 h [3] read?
**A.** The remaining at 24 h was 59%.

**Q.** What about the IC50 at 24 h (in vitro) of the same molecule?
**A.** The IC50 at 24 h was over 80 µM.

**Q.** And the IC50 [1]?
**A.** The IC50 was 8.6 µM.

**Q.** And the remaining at 1 h [4]?
**A.** Its remaining at 1 h is 98%.

**Q.** And the remaining at 24 h [2]?
**A.** The remaining at 24 h was 85%.

**Q.** For `CC(C)Nc1ccc(CS(=O)(=O)N2CCCCC2C(=O)OCCCc2cccnc2)cc1` (racemic), which IC50 at 24 h (in vitro) is on record?
**A.** The IC50 at 24 h was 44.3 µM.

**Q.** And the IC50 [1]?
**A.** The IC50 was 44.5 µM.

**Q.** With `C[C@@H](CNC(=O)c1cccnc1)OC(=O)[C@@H]1CCCCN1S(=O)(=O)Cc1ccccc1` as the molecule, how does the remaining at 24 h [3] read?
**A.** The remaining at 24 h was 97%.

**Q.** And the IC50 at 24 h (in vitro)?
**A.** The IC50 at 24 h was over 100 µM.

**Q.** And the IC50 [1]?
**A.** The IC50 was 3.5 µM.

**Q.** What about the remaining at 1 h [4] of the same molecule?
**A.** The remaining at 1 h was 95%.

**Q.** What about the remaining at 24 h [2] of the same molecule?
**A.** The remaining at 24 h was over 95%.

**Q.** What does the source list for `CC(C)OC(=O)C1CCCCN1S(=O)(=O)Cc1ccccc1` (racemic)?
**A.** IC50 at 24 h (in vitro): > 100 µM; IC50 [1]: 79.2 µM; remaining at 24 h [2]: > 95%

**Q.** For `O=C(OCCCc1cccnc1)[C@@H]1CCCCN1S(=O)(=O)Cc1ccc(Cl)cc1`, which IC50 at 24 h (in vitro) is on record?
**A.** The IC50 at 24 h was 33.6 µM.

**Q.** What about the IC50 [1] of the same molecule?
**A.** Its IC50 is 2.4 µM.

**Q.** For `Nc1cccc(CS(=O)(=O)N2CCCCC2C(=O)OCCCc2cccnc2)c1` (racemic), which IC50 at 24 h (in vitro) is on record?
**A.** The IC50 at 24 h was 62.3 µM.

**Q.** And the IC50 [1]?
**A.** The IC50 was over 100 µM.

**Q.** For `O=C(OCCOc1cccnc1)[C@@H]1CCCCN1S(=O)(=O)Cc1ccccc1`, which remaining at 24 h [3] is on record?
**A.** Its remaining at 24 h is 77%.

**Q.** And the IC50 at 24 h (in vitro)?
**A.** Its IC50 at 24 h is over 100 µM.

**Q.** What about the IC50 [1] of the same molecule?
**A.** The IC50 was 7.7 µM.

**Q.** And the remaining at 1 h [4]?
**A.** The remaining at 1 h was 88%.

**Q.** What about the remaining at 24 h [2] of the same molecule?
**A.** Its remaining at 24 h is over 95%.

**Q.** What does the source list for `CC(C)Nc1cccc(CS(=O)(=O)N2CCCCC2C(=O)OCCCc2cccnc2)c1` (racemic)?
**A.** IC50 at 24 h (in vitro): 57.4 µM; IC50 [1]: 41.5 µM

**Q.** Which results are given for `COc1cc(C(=O)NCCOC(=O)[C@@H]2CCCCN2S(=O)(=O)Cc2ccccc2)ccc1O`?
**A.** IC50 at 24 h (in vitro): > 100 µM; IC50 [1]: 3.2 µM

**Q.** For `Nc1ccc(CS(=O)(=O)N2CCCCC2C(=O)OCCCc2cccnc2)cc1` (racemic), which IC50 at 24 h (in vitro) is on record?
**A.** Its IC50 at 24 h is over 100 µM.

**Q.** What about the IC50 [1] of the same molecule?
**A.** The IC50 was 21.4 µM.

**Q.** With `O=C(OCCCc1cccnc1)C1CCCCN1S(=O)(=O)Cc1ccc([N+](=O)[O-])cc1` (racemic) as the molecule, how does the IC50 at 24 h (in vitro) read?
**A.** The IC50 at 24 h was 56.7 µM.

**Q.** What about the IC50 [1] of the same molecule?
**A.** Its IC50 is 3.9 µM.

**Q.** What does the source list for `O=C(OCCCc1cccnc1)C1CCCCN1S(=O)(=O)Cc1ccccc1` (racemic)?
**A.** IC50 at 24 h (in vitro): > 100 µM; IC50 [1]: 10.7 µM

**Q.** With `O=C(OCCOC(=O)[C@@H]1CCCCN1S(=O)(=O)Cc1ccccc1)c1cccnc1` as the molecule, how does the remaining at 24 h [3] read?
**A.** The remaining at 24 h was 50%.

**Q.** What about the IC50 at 24 h (in vitro) of the same molecule?
**A.** Its IC50 at 24 h is over 100 µM.

**Q.** What about the IC50 [1] of the same molecule?
**A.** The IC50 was 2.6 µM.

**Q.** And the remaining at 1 h [4]?
**A.** Its remaining at 1 h is 82%.

**Q.** What about the remaining at 24 h [2] of the same molecule?
**A.** The remaining at 24 h was 40%.

**Q.** Which results are given for `COCCOc1cc(OCCOC)cc(C(=O)NCCOC(=O)[C@@H]2CCCCN2S(=O)(=O)Cc2ccccc2)c1`?
**A.** IC50 at 24 h (in vitro): > 100 µM; IC50 [1]: 5.6 µM; remaining at 24 h [2]: > 95%

**Q.** For `O=C(C(=O)N1CCCC[C@H]1C(=O)OCCCc1cccnc1)c1ccccc1`, which IC50 at 24 h (in vitro) is on record?
**A.** The IC50 at 24 h was 88.1 µM.

**Q.** What about the IC50 [1] of the same molecule?
**A.** The IC50 was 142 µM.

**Q.** Which results are given for `O=C(NCCOC(=O)[C@@H]1CCCCN1S(=O)(=O)Cc1ccccc1)c1cccnc1`?
**A.** remaining at 24 h [3]: 81%; IC50 at 24 h (in vitro): > 100 µM; Stability [5]: 50%; IC50 [1]: 11.4 µM; remaining at 1 h [4]: 82%; Stability [6]: 20%; Stability [7]: 5%

**Q.** Which remaining at 24 h [2] does the source give for `COc1cc(CCCOC(=O)[C@@H]2CCCCN2S(=O)(=O)Cc2ccccc2)cc(OC)c1OC` here?
**A.** Its remaining at 24 h is 99%.

**Q.** What does the source list for `O=C(OCCCc1cccnc1)C1CCCCN1C(=O)COc1ccc(Cl)cc1` (racemic)?
**A.** IC50 at 24 h (in vitro): 50.9 µM; IC50 [1]: 89.3 µM

**Q.** With `COc1cc(C(=O)NC[C@H](C)OC(=O)[C@@H]2CCCCN2S(=O)(=O)Cc2ccccc2)cc(OC)c1OC` as the molecule, how does the IC50 at 24 h (in vitro) read?
**A.** The IC50 at 24 h was over 100 µM.

**Q.** What about the IC50 [1] of the same molecule?
**A.** Its IC50 is 2.2 µM.

**Q.** Which results are given for `O=C(OCCCc1cccnc1)[C@@H]1CCCCN1S(=O)(=O)Cc1ccccc1`?
**A.** IC50 at 24 h (in vitro): > 100 µM; IC50 [1]: 5.8 µM; remaining at 24 h [2]: 99%

**Q.** With `O=C(OCCO)C1CCCCN1S(=O)(=O)Cc1ccccc1` (racemic) as the molecule, how does the remaining at 24 h [3] read?
**A.** Its remaining at 24 h is 86%.

**Q.** And the IC50 at 24 h (in vitro)?
**A.** Its IC50 at 24 h is over 100 µM.

**Q.** And the IC50 [1]?
**A.** Its IC50 is 94 µM.

**Q.** What about the remaining at 1 h [4] of the same molecule?
**A.** Its remaining at 1 h is 95%.

**Q.** What about the remaining at 24 h [2] of the same molecule?
**A.** Its remaining at 24 h is over 95%.

**Q.** With `C[C@H](CNC(=O)c1cccnc1)OC(=O)[C@@H]1CCCCN1S(=O)(=O)Cc1ccccc1` (single isomer, unassigned) as the molecule, how does the IC50 at 24 h (in vitro) read?
**A.** The IC50 at 24 h was over 100 µM.

**Q.** What about the IC50 [1] of the same molecule?
**A.** The IC50 was 11.5 µM.

**Q.** Which results are given for `CC(C)NC(=O)[C@@H]1CCCCN1S(=O)(=O)Cc1ccccc1`?
**A.** IC50 at 24 h (in vitro): > 100 µM; IC50 [1]: > 100 µM; remaining at 24 h [2]: > 95%
